OX1R antag-1: OX1R (HCRTR1) antagonists, primary screen, fluorescence, CHO/OX1R cells, Fluo-8 calcium, orexin A | Orexin/Hypocretin receptor type 1 (Homo sapiens), O43613 | Fluo-8 calcium fluorescence | inhibition, % at 5 µM | 0.43% of 330,000 active | AID 434989, 2010;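 active = inhibition above its plate's threshold, mean inhibition of all tested compounds on the plate plus 3 SD, cut at about 37% in these data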
Target sequence (O43613 whole entry, looked up): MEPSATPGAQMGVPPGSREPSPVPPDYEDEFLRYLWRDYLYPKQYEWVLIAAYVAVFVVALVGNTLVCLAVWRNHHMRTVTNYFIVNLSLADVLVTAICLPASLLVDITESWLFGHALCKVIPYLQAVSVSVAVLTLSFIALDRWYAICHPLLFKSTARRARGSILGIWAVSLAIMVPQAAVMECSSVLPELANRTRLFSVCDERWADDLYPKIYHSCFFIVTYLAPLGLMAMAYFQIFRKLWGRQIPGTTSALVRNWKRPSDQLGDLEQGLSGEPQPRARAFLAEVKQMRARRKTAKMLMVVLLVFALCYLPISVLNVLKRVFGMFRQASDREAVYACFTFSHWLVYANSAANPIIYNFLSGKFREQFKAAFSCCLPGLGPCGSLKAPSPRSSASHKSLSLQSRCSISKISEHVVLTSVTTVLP
OXTR potentiator: human OXTR potentiators, primary screen, fluorescence, CHO-OTR cells, Fluo-8 calcium. Oxytocin receptor (Homo sapiens), P30559. Fluo-8 calcium fluorescence, potentiator mode; 0% = oxytocin EC15, 100% = EC100. activation, % at 3 µM. 0.061% of 320,000 active. AID 2445, 2010;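 active = activation above that plate's cutoff, the mean activation of tested compounds plus 3 SD, cut at about 6.6% in these data, passing the limit was not always enough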
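Dosing: Single dose, 3.0 µM nominal final compound concentration | Material: Human OTR in CHO cells | Technique: Kinetic Fluo-8 calcium fluorescence | Benchmarks: EC15 oxytocin alone as 0%, 75 nM oxytocin as 100% | Probe or stimulus: Oxytocin at about EC15, sub-maximal agonist stimulus | Incubation: Compound 6 min at room temperature before oxytocin, 100 s read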
V1R ag counter: agonists of human V1a receptor, primary screen, counter-screen for OXTR agonist project, fluorescence, CHO-V1R cells | 0.25% of 320,000 active | Fluo-8 calcium fluorescence, agonist mode; 0% DMSO, 100% 3 nM vasopressin | AID 2797, 2010 | activation, % at 3 µM;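 active = activation above the mean activation of all tested compounds plus 3 SD, per screening run, cut at about 20% in these data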;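 also: signal is peak over basal fluorescence ratio across a 100 second FLIPR read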
CHO parental Ca: ATP-evoked calcium signal inhibitors, parental CHO, primary screen, counter-screen for OX1R antagonist project, cell-based, fluorescence, Fluo-8 calcium dye; 0.63% of 330,000 active; parental CHO-K1, ATP-induced calcium, Fluo-8 fluorescence; inhibition, % at 5.6 µM;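 active = inhibition above that plate's mean sample inhibition plus 3 SD, cut at about 26% in these data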
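Assay system: parental CHO cells; Read-out basis: percent inhibition of ATP-evoked calcium rise, normalized to controls; Benchmarks: ATP and no-ATP DMSO wells; Compound dosing: single nominal dose of 5.6 µM per compound; Signal: Fluo-8 calcium dye fluorescence; Also added: ATP as calcium-mobilizing challenge; Repeats: singlicate.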
OX1R antag-2: antagonists of human orexin 1 receptor (OX1R). Orexin/Hypocretin receptor type 1 (Homo sapiens), O43613. OX1R-expressing cells, FRET antagonist read-out. inhibition, % at 6.6 µM. 1.8% of 330,000 active. AID 485270, 2010; in the data active = inhibition mostly above about 38%, no sharp cut-off; inactive = mostly below about 40%
OXTR ag: human OXTR agonists, primary screen, fluorescence, CHO-OTR cells, Fluo-8 calcium. Oxytocin receptor (Homo sapiens), P30559. Fluo-8 calcium fluorescence; normalized: DMSO 0%, oxytocin 100%. activation, % at 3 µM. 0.32% of 320,000 active;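 active = activation above the mean of all tested compounds plus 3 SD, cutoff set per screening run, cut at about 20% in these data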;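 also: peak over basal fluorescence ratio from a 100 s FLIPR kinetic read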
OX1R Ca confirm: OX1R (HCRTR1) antagonists, confirmation, fluorescence, CHO/OX1R cells, Fluo-8 calcium, orexin A; shares compounds with OX1R antag-1; orexin A calcium Fluo-8 fluorescence; inhibition, % at 5 µM; 38% of 1,100 active; AID 492963, 2010; in the data active = inhibition above about 29%
CHO Ca triplic: ATP-evoked calcium inhibition in parental CHO, counter-screen for OX1R antagonist project, cell-based, fluorescence, CHO-K1, triplicate; inhibition, % at 5.6 µM; 9.3% of 1,100 active; AID 492965, 2010; shares compounds with OX1R antag-1; ATP-induced calcium, Fluo-8 fluorescence;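 active = inhibition above a per-plate limit, the mean inhibition of that plate's test compounds plus 3 SD, cut at about 25% in these data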
Each line names hits and unclear results; the compound was inactive in the other large screens (follow-up assays come after a bar, where shown). Hits are enriched below; roughly 2.7% of the tested compounds scored in any of these assays.

Cc1ccc(C(=O)NCc2ccccn2)cc1Cl	none
Cc1[nH]c2ccc(C(=O)OC(C)C(=O)NC3CCCCC3C)cc2c1C (configuration not stated)	none | OX1R Ca confirm inactive | CHO Ca triplic inactive
O=C(c1cnn2c(C(F)(F)F)cc(-c3ccccc3)nc12)N1CCCCC1c1cccnc1 (configuration not stated)	none
COc1ccc(C2C3=C(CC(c4ccco4)CC3=O)Nc3ccccc3N2C(C)=O)cc1 (configuration not stated)	none
OCC1(Cc2cccc(Cl)c2)CCCN(Cc2ccc3cc(F)ccc3n2)C1 (configuration not stated)	none | OX1R Ca confirm 33.1 | CHO Ca triplic inactive
CN(C(=O)COC(=O)c1ccccc1OCc1ccc(Cl)cc1)c1c(N)n(Cc2ccccc2)c(=O)[nH]c1=O	none
O=C(COc1coc(CN2CCN(c3ccccc3)CC2)cc1=O)Nc1ccc(F)cc1	none
CCN(CC(=O)Nc1ccc(NC(C)=O)cc1)C(=O)COc1ccc2ccccc2c1	none
CC(=O)c1cccc(NC(=O)c2ccc(N(Cc3ccccc3C)S(C)(=O)=O)cc2)c1	none | OX1R Ca confirm inactive | CHO Ca triplic inactive
CC(=O)Nc1cc(NC(C)=O)cc(C(=O)N2CCCC3CCCCC32)c1 (configuration not stated)	none
COc1ccc(S(=O)(=O)N(C)C[C@H]2Oc3ccc(NS(=O)(=O)c4ccc(F)cc4)cc3C(=O)N([C@H](C)CO)C[C@@H]2C)cc1	none
CN(C)S(=O)(=O)c1ccc2nc(NC(=O)c3cccnc3)sc2c1	none
Cc1ccc(CSCC(=O)N(C)CC(=O)Nc2ccc(Cl)c(Cl)c2)cc1	none
COc1cc(NC(=O)Cn2cnc(S(=O)(=O)N3CCOCC3)c2)cc(OC)c1OC	none
CCOc1ccc(Cn2nnc(-c3ccc(S(C)(=O)=O)cc3)n2)cc1OCC	none
CN(c1ccc(C(=O)N/N=C/c2cccc([N+](=O)[O-])c2)cc1)S(=O)(=O)c1ccccc1	none
CN(c1ccc(OCC(=O)NCCc2ccccc2)cc1)S(=O)(=O)c1ccc(Cl)cc1	none | OX1R Ca confirm inactive | CHO Ca triplic inactive
O=C(CCNC(=O)c1ccc([N+](=O)[O-])cc1)NCc1cccs1	none
O=C(Cc1ccc(F)cc1)Nc1nnc(-c2ccc(F)cc2)o1	none
CCc1ccc(NS(=O)(=O)c2ccc3[nH]cc(C(=O)N4CCc5ccccc54)c(=O)c3c2)cc1	none | OX1R Ca confirm 32 | CHO Ca triplic inactive
Cn1ccc(NC(=O)c2ccc(Cl)cc2)n1	none
C=C1c2ccccc2S(=O)(=O)N(Cc2ccccc2)C1COCc1ccccc1 (configuration not stated)	none
CC(C)(C)NC(=O)COC(=O)c1ccc(NC(=O)CC#N)cc1	none | OX1R Ca confirm inactive | CHO Ca triplic inactive
COc1ccccc1NC(=O)CSc1nc2nc(C)cc(C)c2c(=O)[nH]1	none
CC(C)[C@H](NC(=O)c1ccc(Cl)cc1)C(=O)OCC(=O)N1CCN(c2ccccc2)CC1	none
COc1ccc(CCNC(=O)c2ccc(Cl)cc2Cl)cc1OC	none
CCOC(=O)C1CCN(c2ccc([N+](=O)[O-])cc2)CC1	none
Cc1noc(C)c1COc1ccc(C(=O)OCC(=O)N2CC(=O)Nc3ccccc32)cc1	OX1R antag-1 82 | OX1R Ca confirm 76 | CHO Ca triplic inactive
Cc1ccc(S(=O)(=O)N2CCOCC2)cc1NC(=O)COC(=O)CCc1c[nH]c2ccccc12	none | OX1R Ca confirm inactive | CHO Ca triplic inactive
COc1ccc(NS(=O)(=O)c2cccc(C(=O)N/N=C/c3cn(-c4ccccc4)nc3-c3ccccc3)c2)cc1	none
O=C(NC1=NCCS1)C1CCN(S(=O)(=O)c2ccccc2C(F)(F)F)CC1	none
COc1cccc2c1C(=O)c1ccc3ccccc3c1C2=O	none
CCN1CCN(CC(=O)Nc2c(OC)cccc2OC)CC1	none
CC(=O)c1cn(CCOc2ccc(F)cc2)c2ccccc12	OX1R antag-1 48.0 | OX1R Ca confirm inactive | CHO Ca triplic inactive
Cc1ccc(S(=O)(=O)NCc2ccccc2)cc1C(=O)NCC(C)(C)N1CCOCC1	none
CCn1cc(C(=O)N[C@@H](CCSC)C(=O)NCCCOC)c(=O)c2cc3c(cc21)OCO3	none
COc1ccc(/C=c2\sc3nc(-c4ccccc4OC)nn3c2=O)c(OC)c1	OX1R antag-1 43 | OX1R Ca confirm 90 | CHO Ca triplic inactive
CCC(C)NS(=O)(=O)c1ccc(S(=O)(=O)N(CC(=O)Nc2ccccc2)Cc2ccco2)cc1 (configuration not stated)	OX1R antag-1 49 | OX1R Ca confirm inactive | CHO Ca triplic inactive
COc1c(C)cc(Br)cc1C(=O)Nc1cccc(NC(=O)c2ccco2)c1	none
CC1CC(C)CN(C(=O)COC(=O)c2ccc([N+](=O)[O-])o2)C1 (configuration not stated)	none
O=S(=O)(Nc1cc(S(=O)(=O)N2CCOCC2)ccc1Cl)c1ccccc1	none
COc1ccc(-c2nc(NC3=NCCCCC3)sc2C)cc1	OX1R antag-1 54.8 | OX1R Ca confirm inactive | CHO Ca triplic inactive
O=C(C[n+]1ccccc1)N/N=C/c1cc(Br)cc(Br)c1O	OX1R antag-2 29
CCN(Cc1nc(-c2cccc(C)c2)no1)C(=O)c1ccco1	none
COc1ccc(-c2nc(/C=C3\C(C)=Nc4ccccc43)c(O)o2)cc1	none | OX1R Ca confirm inactive | CHO Ca triplic inactive
O=C(COC(=O)C12CC3CC(CC(Br)(C3)C1)C2)Nc1cccc(S(=O)(=O)N2CCOCC2)c1	OX1R antag-1 47.5 | OX1R Ca confirm 32.0 | CHO Ca triplic inactive
CC(C)(C)OC(=O)CC1(C#N)c2ccccc2C(Br)=CN1C(=O)c1ccccc1 (configuration not stated)	none
O=C1C[C@@H](c2ccc(O)cc2)Oc2cc(O)cc(O)c21	none
COc1ccc(C(=O)NC(=S)NNC(=O)c2cccc(C)c2)cc1	V1R ag counter 94.7, OXTR ag 69.9 | OX1R Ca confirm 31.4 | CHO Ca triplic inactive
O=C(Nc1ncn[nH]1)c1ccc(Cl)c(S(=O)(=O)N2CCCCCC2)c1	none | OX1R Ca confirm inactive | CHO Ca triplic inactive
Cc1csc(=Nc2cccnc2)n1CC1CCCCC1	none
Cn1c(SCC(=O)Nc2sccc2C(N)=O)nc2ccccc2c1=O	none | OX1R Ca confirm inactive | CHO Ca triplic inactive

Source: PubChem BioAssay
